The values that follow come from ChEMBL document CHEMBL1121718, “Novel tetracyclic spiropiperidines. 1. 3-Aryl-1,3-dihydrospiro[benzo[c]thiophene-1,4'-piperidines] as potential antidepressants” (1981).

Experiment [1] concerns Mus musculus. Description: Antidepressant activity was measured by the inhibition of tetrabenazine (TBZ) ptosis in mice after i.p. administration. The format is functional. As to conditions: ip. The procedure, abridged:
(§1)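 Male Charles River CD-1 mice (20–30 g), groups of five, dosed ip with compound in distilled water plus a few drops of Tween 80. Tetrabenazine methanesulfonate was given at 40 mg/kg ip 30 min later. After another 30 min, ptosis was scored 0–2 (eyes open, half-open, closed). ED50 and 95% confidence intervals came from linear regression of the scores.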

Experiment [2] relates to Rattus norvegicus. Description: Antidepressant activity was measured by the potentiation of head twitching induced by 5-hydroxy-tryptophan in pargyline-pretreated rats after ip administration. It is filed as functional. The procedure, abridged: (§2)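 Male Wistar rats (150–200 g), six per group (ten per dose in dose-range runs), received pargyline HCl 75 mg/kg sc 4 h before testing. Compound in distilled water plus Tween 80 was given ip 30 min before, then L-5-HTP 1.0 mg/kg ip. From 5 min after 5-HTP, rats were observed 15 min for head twitching with coarse tremors. Results are percent potentiation normalized to vehicle; ED50 with 95% limits by linear regression.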

In experiment [3] the test system is Mus musculus. Description: Antidepressant activity was measured by the inhibition of tetrabenazine ptosis in mice after po administration. It is filed as functional. The procedure, abridged: (§3)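 Male Charles River CD-1 mice (20–30 g), groups of five, dosed orally with compound in distilled water plus a few drops of Tween 80. Tetrabenazine methanesulfonate was given at 40 mg/kg ip 60 min later. After another 30 min, ptosis was scored 0–2 (eyes open, half-open, closed). ED50 and 95% confidence intervals came from linear regression of the scores.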

In experiment [4] the test system is Mus musculus. Description: Antidepressant activity was measured by the inhibition of tetrabenazine (TBZ) ptosis in mice after po administration. It is filed as functional. The procedure, abridged:
as §3

Experiment [5] concerns Mus musculus. Nature of the experiment: Antidepressant activity was measured by the inhibition of tetrabenazine (TBZ) ptosis in mice after ip administration. It is filed as functional. Summed up:
as §1

Experiment [6] deals with Mus musculus. Nature of the experiment: Antidepressant activity was measured by the inhibition of tetrabenazine (TBZ) ptosis in mice after po administration […]. The format is functional.
Experiment [7] concerns Rattus norvegicus. Description: Antidepressant activity was measured by the potentiation of head twitching induced by 5-hydroxy-tryptophan in pargyline-pretreated rats after ip administration;d=Seizures before 5-HTP dosing. It is filed as functional, organism-based. The procedure, abridged:
as §2

The subject of experiment [8] is Rattus norvegicus. Description: Antidepressant activity was measured by the potentiation of head twitching induced by 5-hydroxy-tryptophan in pargyline-pretreated rats after po administration.
Experiment [9] concerns Rattus norvegicus. Nature of the experiment: Antidepressant activity was measured by the potentiation of head twitching induced by 5-hydroxy-tryptophan in pargyline-pretreated rats after ip administration; d= Seizures before 5-HTP dosing. It is filed as functional, organism-based. The procedure, abridged: as §2

Consider `CN(C)CCC=C1c2ccccc2CCc2ccccc21` [AMITRIPTYLINE], for which the 50% effective dose (ED50) in the experiment on Mus musculus [1] was 1.5 mg/kg; in the experiment with Rattus norvegicus [2] it was 7.1 mg/kg; in the experiment on Mus musculus [3], 7.8 mg/kg.
`CN1CCC2(CC1)SC(c1ccc(Cl)c(Cl)c1)c1ccccc12` (stereo not given): the ED50 was found to be 3.5 mg/kg with Mus musculus [1], 0.58 mg/kg with Rattus norvegicus [2] and 6.1 mg/kg in the experiment with Mus musculus [3].
Take `CN(C)CCCN1c2ccccc2CCc2ccc(Cl)cc21` [CLOMIPRAMINE]: the figures for the ED50 in the experiment on Mus musculus [4], in the experiment on Rattus norvegicus [2] and with Mus musculus [5] were 3.5 mg/kg, 3.1 mg/kg and 0.73 mg/kg, respectively.
With `CNCCC(Oc1ccc(C(F)(F)F)cc1)c1ccccc1` (stereo not given) [FLUOXETINE], the 50% effective dose (ED50) in the experiment on Rattus norvegicus [2] was found to be 0.6 mg/kg.
`CNCCCN1c2ccccc2CCc2ccccc21` [DESIPRAMINE]: the median effective dose (ED50) is 1.6 mg/kg in the experiment on Mus musculus [4], > 10 mg/kg with Rattus norvegicus [2] and 0.8 mg/kg in the experiment with Mus musculus [5].
For the compound `Br.CN1CCC2(CC1)SC(c1ccccc1F)c1ccccc12` (stereo not given), the ED50 in the experiment with Mus musculus [1] was 3 mg/kg; in the experiment on Rattus norvegicus [2], > 10 mg/kg; with Mus musculus [3], 2.1 mg/kg.
With `c1ccc(C2SC3(CCNCC3)c3ccccc32)cc1` (stereo not given), the ED50 was 1.1 mg/kg in the experiment on Mus musculus [6], 1.1 mg/kg in the experiment with Mus musculus [1] and 3 mg/kg in the experiment on Rattus norvegicus [2].
On to `Cc1ccccc1C1SC2(CCNCC2)c2ccccc21` (stereo not given), for which the ED50 in the experiment with Rattus norvegicus [2] worked out at 2.8 mg/kg; in the experiment with Mus musculus [3], 1.4 mg/kg.
In the case of `Cc1ccc(C2SC3(CCNCC3)c3ccccc32)cc1` (stereo not given), the median effective dose (ED50) in the experiment on Mus musculus [1] came to 0.69 mg/kg; in the experiment with Rattus norvegicus [2], 0.16 mg/kg; with Mus musculus [3], 3.6 mg/kg.
Turning to `CN1CCC2(CC1)SC(c1ccccc1)c1ccccc12` (stereo not given), the results for the ED50 in the experiment with Mus musculus [4], in the experiment on Rattus norvegicus [2] and with Mus musculus [5] were 4.6 mg/kg, 3.4 mg/kg and 2.5 mg/kg, respectively.
For the compound `CN1CCC2(CC1)SC(c1cccc(C(F)(F)F)c1)c1ccccc12` (stereo not given), the ED50 in the experiment on Mus musculus [1] came to 0.73 mg/kg; in the experiment on Rattus norvegicus [2], 0.52 mg/kg; in the experiment with Mus musculus [3] it was 1.6 mg/kg.
In the case of `FC(F)(F)c1cccc(C2SC3(CCNCC3)c3ccccc32)c1` (stereo not given), the ED50 in the experiment with Mus musculus [1] was determined as 1.2 mg/kg; in the experiment on Mus musculus [3], 1.7 mg/kg.
Turning to `CN1CCC2(CC1)SC(c1ccc(F)cc1)c1ccccc12` (stereo not given), the ED50 in the experiment on Mus musculus [1] came out at 1.4 mg/kg; in the experiment on Rattus norvegicus [2], 1.5 mg/kg; in the experiment with Mus musculus [3], 3.1 mg/kg.
Take `Fc1ccc(C2SC3(CCNCC3)c3ccccc32)cc1` (stereo not given): the ED50 amounted to 0.67 mg/kg in the experiment on Mus musculus [1], 0.32 mg/kg with Rattus norvegicus [2] and 2.1 mg/kg in the experiment with Mus musculus [3].
The corresponding values for `Clc1ccc(C2SC3(CCNCC3)c3ccccc32)c(Cl)c1` (stereo not given) are 2.4 mg/kg, 2.2 mg/kg and 3.8 mg/kg.
The corresponding values for `Fc1ccccc1C1SC2(CCNCC2)c2ccccc21` (stereo not given) are 0.78 mg/kg, 3.9 mg/kg and 6.6 mg/kg.
`Clc1ccc(C2SC3(CCNCC3)c3ccccc32)cc1Cl` (stereo not given): the ED50 in the experiment with Rattus norvegicus [2] was found to be 0.4 mg/kg; with Mus musculus [3] it was 0.82 mg/kg.
As for `CN1CCC2(CC1)SC(c1ccccc1)c1ccc(F)cc12` (stereo not given), the ED50 is 1.8 mg/kg in the experiment on Mus musculus [1], > 10 mg/kg with Rattus norvegicus [2] and 2.8 mg/kg with Mus musculus [3].
Turning to `Br.CN1CCC2(CC1)SC(c1ccc(Cl)cc1Cl)c1ccccc12` (stereo not given), the ED50 in the experiment with Mus musculus [1] worked out at 1.6 mg/kg; in the experiment with Rattus norvegicus [2], 0.91 mg/kg; in the experiment with Mus musculus [3], 3.8 mg/kg.
The corresponding values for `CN1CCC2(CC1)SC(c1cccc(F)c1)c1ccccc12` (stereo not given) are 0.83 mg/kg, > 10 mg/kg and 3.3 mg/kg.
For the compound `Br.Cc1cccc(C2SC3(CCN(C)CC3)c3ccccc32)c1` (stereo not given), the values for the ED50 in the experiment with Mus musculus [1] and in the experiment with Rattus norvegicus [2] were ~20 mg/kg and > 2 mg/kg, respectively.
For the compound `Clc1cccc(C2SC3(CCNCC3)c3ccccc32)c1` (stereo not given), the ED50 in the experiment on Mus musculus [1] is 0.52 mg/kg; in the experiment on Rattus norvegicus [7], “Seizures before dosing”; in the experiment with Mus musculus [3], 1.8 mg/kg.
With `Cc1ccc(C2SC3(CCN(C)CC3)c3ccccc32)cc1` (stereo not given), the 50% effective dose (ED50) in the experiment with Mus musculus [1] is ~3 mg/kg; in the experiment on Rattus norvegicus [2], 1 mg/kg.
Take `CN1CCC2(CC1)SC(c1ccc(Cl)cc1)c1ccccc12` (stereo not given): the ED50 in the experiment with Mus musculus [1] worked out at 1.3 mg/kg; with Rattus norvegicus [2] it was 0.4 mg/kg; in the experiment on Mus musculus [3], 1.4 mg/kg.
Take `Clc1ccc(C2SC3(CCNCC3)c3ccccc32)cc1` (stereo not given): the ED50 was found to be 2.1 mg/kg in the experiment on Mus musculus [1], 0.03 mg/kg in the experiment on Rattus norvegicus [2], 0.78 mg/kg in the experiment on Rattus norvegicus [8] and 1.6 mg/kg in the experiment with Mus musculus [3].
`Cc1cccc(C2SC3(CCNCC3)c3ccccc32)c1` (stereo not given): the median effective dose (ED50) in the experiment with Mus musculus [1] amounted to 1.9 mg/kg; in the experiment on Rattus norvegicus [2], 0.71 mg/kg; with Mus musculus [3], 2.9 mg/kg.
The like results for `Cc1ccccc1C1SC2(CCN(C)CC2)c2ccccc21` (stereo not given) were, in that order, 0.77 mg/kg, > 10 mg/kg and 1.3 mg/kg.
For the compound `Fc1cccc(C2SC3(CCNCC3)c3ccccc32)c1` (stereo not given), the values for the ED50 in the experiment on Rattus norvegicus [2] and in the experiment on Mus musculus [3] were 0.16 mg/kg and 3.1 mg/kg, respectively.
`Br.CN1CCC2(CC1)SC(c1cccc(Cl)c1)c1ccccc12` (stereo not given): the ED50 was 0.9 mg/kg in the experiment with Mus musculus [1], “Seizures before dosing” in the experiment on Rattus norvegicus [9] and 1.3 mg/kg with Mus musculus [3].
Regarding `Clc1ccccc1C1SC2(CCNCC2)c2ccccc21` (stereo not given), the ED50 in the experiment on Rattus norvegicus [2] turned out to be 4.4 mg/kg; in the experiment on Mus musculus [3], 2.2 mg/kg.
For `CN1CCC2(CC1)SC(c1ccccc1Cl)c1ccccc12` (stereo not given), the ED50 was determined as 0.6 mg/kg in the experiment on Mus musculus [1], 10.1 mg/kg in the experiment on Rattus norvegicus [2] and 3.6 mg/kg in the experiment on Mus musculus [3].
